In ChEMBL document CHEMBL2384906, “Biological activity, design, synthesis and structure activity relationship of some novel derivatives of curcumin containing sulfonamides” (Eur J Med Chem, 2013):
Active and inactive are the calls of the source. No cut-off for these calls is given here.

How the values were obtained:
Trichoderma viride [1] = assay: Antifungal activity against Trichoderma viride MTCC 1107 assessed as zone of inhibition at 40 uM after 48 hrs by disc diffusion method; type: functional; conditions: MTCC 1107, 48 h, read-out: IZ
Summary of the method: (§1)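 Spores from 4-day potato dextrose agar cultures, suspended in sterile water at 1.5 × 10⁵ CFU/mL. 0.2 mL was spread on potato dextrose agar. 5 mm filter-paper discs soaked with test compound were laid on the lawn. Incubation was 48 h at 28 °C, then the inhibition zone was measured in mm. Fluconazole was the positive control and acetone the negative control.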

Aspergillus niger [2] = assay: Antifungal activity against Aspergillus niger MTCC 1108 assessed as zone of inhibition at 20 uM after 48 hrs by disc diffusion method; type: functional; summary of the method: as §1
HeLa = assay: Cytotoxicity against human HeLa cells after 24 hrs by MTT assay; type: functional, cell-based
Summary of the method: (§2)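 The MTT assay seeded 5 × 10⁴ cells per well and grew them 24 h in RPMI 1640 with compound at 2.5–200 µM. Medium without cells was the blank and adriamycin the positive control. MTT was added for 4 h at 37 °C, formazan was solubilised, and absorbance was read at 570 nm. IC50 is the concentration that cuts viability 50% against untreated cells.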

Bacillus cereus [3] = assay: Antimicrobial activity against Bacillus cereus MTCC 7350 after 24 hrs by broth micro serial dilution method; type: functional
Summary of the method: (§3)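 This was broth microdilution in autoclaved Mueller-Hinton broth. 150 µL of compound per well was serially diluted […], and 50 µL of test organism was added. Plates were incubated 24 h at 37 °C and optical density was read.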

Pseudomonas aeruginosa [4] = assay: Antimicrobial activity against Pseudomonas aeruginosa ATCC 15499 assessed as diameter of inhibition zone at 20 uM after 24 hrs by Kirby -Baur disc diffusion method; type: functional
Summary of the method: (§4)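 Kirby-Bauer disc diffusion was used. Acetone stocks (160 µM) were serially doubled down to 80, 40 and 20 µM. 4 µL of each went onto 5 mm sterile paper discs, which were dried 30 min at 50 °C. Inoculum was 1.5 × 10⁸ CFU/mL diluted to 3 × 10² CFU/mL, and 50 µL was spread on Mueller-Hinton agar. After 24 h at 37 °C the inhibition-zone diameter was measured. Ciprofloxacin served as positive control.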

Curvularia lunata [5] = assay: Antifungal activity against Curvularia lunata MTCC 581 after 48 hrs; type: functional; conditions: MTCC 581, 48 h
Aspergillus niger [6] = assay: Antifungal activity against Aspergillus niger MTCC 1108 after 48 hrs; type: functional; conditions: MTCC 1108, 48 h
Aspergillus flavus [7] = assay: Antifungal activity against Aspergillus flavus MTCC 1021 assessed as zone of inhibition at 40 uM after 48 hrs by disc diffusion method; type: functional; conditions: MTCC 1021, 48 h, read-out: IZ; summary of the method: as §1
HCT-116 = assay: Cytotoxicity against human HCT116 cells after 24 hrs by MTT assay; type: functional, cell-based; summary of the method: as §2
Escherichia coli [8] = assay: Antimicrobial activity against Escherichia coli ATCC 35218 assessed as diameter of inhibition zone at 80 uM after 24 hrs by Kirby -Baur disc diffusion method; type: functional; conditions: ATCC 35218, 24 h, read-out: DIZ; summary of the method: as §4
Staphylococcus aureus [9] = assay: Antimicrobial activity against Staphylococcus aureus ATCC 11632 assessed as diameter of inhibition zone at 80 uM after 24 hrs by Kirby -Baur disc diffusion method; type: functional; summary of the method: as §4
Trichoderma viride [10] = assay: Antifungal activity against Trichoderma viride MTCC 1107 after 48 hrs; type: functional; conditions: MTCC 1107, 48 h
QG-56 = assay: Cytotoxicity against human QG56 cells after 24 hrs by MTT assay; type: functional, cell-based; summary of the method: as §2
Curvularia lunata [11] = assay: Antifungal activity against Curvularia lunata MTCC 581 assessed as zone of inhibition at 40 uM after 48 hrs by disc diffusion method; type: functional; conditions: MTCC 581, 48 h, read-out: IZ; summary of the method: as §1
Aspergillus flavus [12] = assay: Antifungal activity against Aspergillus flavus MTCC 1021 after 48 hrs; type: functional; conditions: MTCC 1021, 48 h
Trichoderma viride [13] = assay: Antifungal activity against Trichoderma viride MTCC 1107 assessed as zone of inhibition at 20 uM after 48 hrs by disc diffusion method; type: functional; summary of the method: as §1
Escherichia coli [14] = assay: Antimicrobial activity against Escherichia coli ATCC 35218 assessed as diameter of inhibition zone at 20 uM after 24 hrs by Kirby -Baur disc diffusion method; type: functional; summary of the method: as §4
Curvularia lunata [15] = assay: Antifungal activity against Curvularia lunata MTCC 581 assessed as zone of inhibition at 20 uM after 48 hrs by disc diffusion method; type: functional; summary of the method: as §1
Escherichia coli [16] = assay: Antimicrobial activity against Escherichia coli ATCC 35218 after 24 hrs by broth micro serial dilution method; type: functional; conditions: ATCC 35218, 24 h; summary of the method: as §3
Aspergillus niger [17] = assay: Antifungal activity against Aspergillus niger MTCC 1108 assessed as zone of inhibition at 80 uM after 48 hrs by disc diffusion method; type: functional; conditions: MTCC 1108, 48 h, read-out: IZ; summary of the method: as §1
Trichoderma viride [18] = assay: Antifungal activity against Trichoderma viride MTCC 1107 assessed as zone of inhibition at 80 uM after 48 hrs by disc diffusion method; type: functional; conditions: MTCC 1107, 48 h, read-out: IZ; summary of the method: as §1
Pseudomonas aeruginosa [19] = assay: Antimicrobial activity against Pseudomonas aeruginosa ATCC 15499 assessed as diameter of inhibition zone at 80 uM after 24 hrs by Kirby -Baur disc diffusion method; type: functional; conditions: ATCC 15499, 24 h, read-out: DIZ; summary of the method: as §4
Salmonella typhi [20] = assay: Antimicrobial activity against Salmonella typhi ATCC 23564 assessed as diameter of inhibition zone at 80 uM after 24 hrs by Kirby -Baur disc diffusion method; type: functional, Salmonella enterica subsp. enterica serovar Typhi; conditions: Salmonella enterica, ATCC 23564, 24 h; read-out: DIZ
Mus musculus = assay: Antiinflammatory activity in mouse assessed as inhibition of carrageenan-induced increase in paw volume at 200 mg/kg administered 1 hr prior to carrageenan challenge measured after 3 hrs relative to control; type: functional
Summary of the method: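 Mice were fasted 2 h and placed in groups of five. Controls received saline i.p. Phenylbutazone was given at 100 mg/kg i.p., curcumin at 200 mg/kg i.p., and derivatives at 200 mg/kg. After 1 h, 0.1 mL of 1% carrageenan in saline was injected subplantar into the right hind paw. Paw volume was followed by plethysmometer for 3 h, and % inhibition was calculated as (Vc − Vt)/Vc × 100.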

Curvularia lunata [21] = assay: Antifungal activity against Curvularia lunata MTCC 581 assessed as zone of inhibition at 80 uM after 48 hrs by disc diffusion method; type: functional; conditions: MTCC 581, 48 h, read-out: IZ; summary of the method: as §1
Aspergillus niger [22] = assay: Antifungal activity against Aspergillus niger MTCC 1108 assessed as zone of inhibition at 40 uM after 48 hrs by disc diffusion method; type: functional; summary of the method: as §1
Aspergillus flavus [23] = assay: Antifungal activity against Aspergillus flavus MTCC 1021 assessed as zone of inhibition at 80 uM after 48 hrs by disc diffusion method; type: functional; conditions: MTCC 1021, 48 h, read-out: IZ; summary of the method: as §1
Pseudomonas aeruginosa [24] = assay: Antimicrobial activity against Pseudomonas aeruginosa ATCC 15499 assessed as diameter of inhibition zone at 40 uM after 24 hrs by Kirby -Baur disc diffusion method; type: functional; summary of the method: as §4
Salmonella typhi [25] = assay: Antimicrobial activity against Salmonella typhi ATCC 23564 assessed as diameter of inhibition zone at 20 uM after 24 hrs by Kirby -Baur disc diffusion method; type: functional; conditions: Salmonella enterica subsp. enterica serovar Typhi
HepG2 = assay: Cytotoxicity against human HepG2 cells after 24 hrs by MTT assay; type: functional, cell-based; summary of the method: as §2
Staphylococcus aureus [26] = assay: Antimicrobial activity against Staphylococcus aureus ATCC 11632 after 24 hrs by broth micro serial dilution method; type: functional; summary of the method: as §3
Bacillus cereus [27] = assay: Antimicrobial activity against Bacillus cereus MTCC 7350 assessed as diameter of inhibition zone at 80 uM after 24 hrs by Kirby -Baur disc diffusion method; type: functional; summary of the method: as §4
Escherichia coli [28] = assay: Antimicrobial activity against Escherichia coli ATCC 35218 assessed as diameter of inhibition zone at 40 uM after 24 hrs by Kirby -Baur disc diffusion method; type: functional; conditions: ATCC 35218, 24 h, read-out: DIZ; summary of the method: as §4
Salmonella typhi [29] = assay: Antimicrobial activity against Salmonella typhi ATCC 23564 after 24 hrs by broth micro serial dilution method; type: functional, Salmonella enterica subsp. enterica serovar Typhi; conditions: Salmonella enterica, ATCC 23564, 24 h
Aspergillus flavus [30] = assay: Antifungal activity against Aspergillus flavus MTCC 1021 assessed as zone of inhibition at 20 uM after 48 hrs by disc diffusion method; type: functional; summary of the method: as §1
Salmonella typhi [31] = assay: Antimicrobial activity against Salmonella typhi ATCC 23564 assessed as diameter of inhibition zone at 40 uM after 24 hrs by Kirby -Baur disc diffusion method; type: functional, Salmonella enterica subsp. enterica serovar Typhi; conditions: Salmonella enterica, ATCC 23564, 24 h; read-out: DIZ
Pseudomonas aeruginosa [32] = assay: Antimicrobial activity against Pseudomonas aeruginosa ATCC 15499 after 24 hrs by broth micro serial dilution method; type: functional; conditions: ATCC 15499, 24 h; summary of the method: as §3

Which results are given for `COc1cc(/C=C/C(=O)C(/N=N/c2ccc(S(N)(=O)=O)cc2)=C(O)/C=C/c2ccc(O)c(OC)c2)ccc1O`?
zone of inhibition at 40 µM (Trichoderma viride [1]): 10 mm; inhibition zone (IZ) (Aspergillus niger [2]): inactive; IC50 (HeLa): > 100 µM; MIC (Bacillus cereus [3]): inactive; diameter of the inhibition zone (DIZ) (Pseudomonas aeruginosa [4]): inactive; MIC (Curvularia lunata [5]): > 80 µM; MIC (Aspergillus niger [6]): > 80 µM; zone of inhibition at 40 µM (Aspergillus flavus [7]): 9 mm; IC50 (HCT-116): Not Active; zone of inhibition at 80 µM (Escherichia coli [8]): 12 mm; diameter of the inhibition zone (DIZ) (Staphylococcus aureus [9]): inactive; MIC (Trichoderma viride [10]): > 80 µM; IC50 (QG-56): Not Active; zone of inhibition at 40 µM (Curvularia lunata [11]): 10 mm; MIC (Aspergillus flavus [12]): > 80 µM; inhibition zone (IZ) (Trichoderma viride [13]): inactive; diameter of the inhibition zone (DIZ) (Escherichia coli [14]): inactive; inhibition zone (IZ) (Curvularia lunata [15]): inactive; MIC (Escherichia coli [16]): > 80 µM; zone of inhibition at 80 µM (Aspergillus niger [17]): 10 mm; zone of inhibition at 80 µM (Trichoderma viride [18]): 11 mm; zone of inhibition at 80 µM (Pseudomonas aeruginosa [19]): 9 mm; zone of inhibition at 80 µM (Salmonella typhi [20]): 11 mm; inhibition in vivo at 200 mg/kg (Mus musculus): 16.1%; zone of inhibition at 80 µM (Curvularia lunata [21]): 11 mm; inhibition zone (IZ) (Aspergillus niger [22]): inactive; zone of inhibition at 80 µM (Aspergillus flavus [23]): 11 mm; diameter of the inhibition zone (DIZ) (Pseudomonas aeruginosa [24]): inactive; diameter of the inhibition zone (DIZ) (Salmonella typhi [25]): inactive; IC50 (HepG2): Not Active; MIC (Staphylococcus aureus [26]): inactive; diameter of the inhibition zone (DIZ) (Bacillus cereus [27]): inactive; zone of inhibition at 40 µM (Escherichia coli [28]): 9 mm; MIC (Salmonella typhi [29]): > 80 µM; inhibition zone (IZ) (Aspergillus flavus [30]): inactive; zone of inhibition at 40 µM (Salmonella typhi [31]): 9 mm; MIC (Pseudomonas aeruginosa [32]): > 80 µM
